SMILES strings stand for the structures. Calls of active or inactive are those of the source. The rule behind the calls is not given here.

Assay [1] has as its system NALM-6. Description: Cytostatic activity against eFluor670-labelled human NALM6 cells assessed as live cells at 2 umol/L measured on day 5 by Hoechst-33258 staining-based FACS analysis (reference value: 98.6%). In kind it is functional. For orientation: A flow cytometer gives signals particle by particle.
For the next assay, the system named is Jurkat. In words: Cytostatic activity against eFluor670-labelled human Jurkat cells assessed as live cells at 2 umol/L measured on day 4 by Hoechst-33258 staining-based FACS analysis (reference value: 97.3%). In kind it is functional.
Assay [2] relates to NALM-6. Description: Cytostatic activity against eFluor670-labelled human NALM6 cells assessed as live cells at 2 umol/L measured on day 2 by Hoechst-33258 staining-based FACS analysis (reference value: 97.7%). It is filed as functional.
Assay [3] relates to NALM-6. In words: Cytostatic activity against human NALM6 cells assessed as population doubling level at 2 umol/L after 6 days using Burker counting chamber (reference value: 3.44). In kind it is functional. Put shortly:
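Cells were seeded at 2.5 × 10^5 cells/mL in DMSO-containing medium, with or without 2 μmol/L compound. Cells were counted daily in a Bürker chamber. PDL was calculated as log(Nf/N0)/log 2 over 6 days. Values are mean ± SD of three experiments, compared with DMSO controls.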

Assay [4] can be described thus: Cytotoxicity against human REH cells assessed as reduction in viable cells measured after 24 hrs by Hoechst-33258 staining-based FACS analysis. In kind it is functional, cell-based. The method in brief:
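Leukemic lines kept in RPMI1640 with 10% FBS, penicillin/streptomycin, 37 °C, 5% CO2. Seeded at 2 × 10^5 cells/mL and exposed 24 h to a range of compound concentrations (DMSO stock); medium and DMSO negative controls. Live fraction taken from Hoechst 33258-negative singlets by flow cytometry. EC50 from five-parameter nonlinear regression.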

The next assay relates to REH. In words: Decrease in C-MYC mRNA level in human REH cells at EC50 measured after 24 hrs by RT-qPCR analysis. In kind it is functional, cell-based. (Real-time PCR tracks product formation cycle by cycle.)
Assay [5] can be described thus: Downregulation of P70S6K protein expression in human Jurkat cells up to 20 umol/L measured after 24 hrs by immunoblot analysis. In kind it is functional, cell-based. The method in brief: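 Cells prepared as for RT-qPCR (7.5 × 10^5 cells/mL). Treated either with the line-specific EC50 concentration over a time course, or 24 h with graded concentrations up to that EC50. Cells washed with phosphatase inhibitors and lysed in RIPA; 40 μg protein per lane on SDS-PAGE, then nitrocellulose. Immunoblotted for C-MYC, P70S6K, p-P70S6K (Ser424) and actin.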
Background: In western blotting, separated proteins are transferred to a membrane and probed.

For the compound `CCCCCC(=O)C1=C(O)C(=O)c2c(O)c(O)cc(O)c2C1=O`, the Activity in the assay on NALM-6 [1] is 50.1%; in the assay on Jurkat, 39.5%; in the assay on NALM-6 [2], 97.7%; with NALM-6 [3], 1.75. Also, in assay [4], the EC50 (usually the concentration giving half of the maximal effect) came to 22 µM. Moreover, in the assay with REH, the outcome was Active. Further, the inhibition entry in assay [5] was “Active”.

(Values after ChEMBL document CHEMBL3868590, “Quambalarine B, a Secondary Metabolite from Quambalaria cyanescens with Potential Anticancer Properties” (J Nat Prod, 2016).)
